Reference: BindingDB's records for doi:10.1021/jm950682e (Institute De Recherches Servier, 1996)
Numbered stars: 1 amine (or outer) side, 2 acyl side, 3 side chain; on linkers, the order of the positions; unused ones are H or OH. Square brackets hold non-standard residues; d marks the D form. Peptide text beside a SMILES is read from it. * marks the point of attachment. Pentanoyl(5-guanidino) = NC(N)=NCCCCC(=O)*; NH(CH2)9CO = O=C(CCCCCCCCCN[*:1])[*:2]; Oic = O=C(O)[CH]1C[CH]2CCCC[CH]2N1; Tic = O=C(O)[CH]1Cc2ccccc2CN1; 2Thi = N[CH](Cc1cccs1)C(=O)O; X2 = N=C(N)NCCCCCC(=O)*; GABA = NCCCC(=O)O

Target: T1, B2 bradykinin receptor (Oryctolagus cuniculus, UniProt Q28642)
T1 sequence (Q28642 whole entry): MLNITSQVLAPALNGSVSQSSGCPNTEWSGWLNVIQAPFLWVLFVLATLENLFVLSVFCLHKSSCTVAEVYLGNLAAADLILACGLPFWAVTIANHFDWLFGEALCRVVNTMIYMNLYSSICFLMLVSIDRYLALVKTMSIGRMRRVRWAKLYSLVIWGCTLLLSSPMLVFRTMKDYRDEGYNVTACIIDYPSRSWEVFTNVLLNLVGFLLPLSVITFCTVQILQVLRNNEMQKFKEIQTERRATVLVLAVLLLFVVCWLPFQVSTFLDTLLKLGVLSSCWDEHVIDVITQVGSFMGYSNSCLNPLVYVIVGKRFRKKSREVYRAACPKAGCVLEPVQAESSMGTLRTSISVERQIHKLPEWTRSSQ
Experiment: In vitro antagonistic activity against kinin-induced rabbit jugular vein contraction.
How it was run: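 Rabbit jugular vein rings (B2 tissue), reference KCl 60 mM contraction then 45 min rest; antagonist, usually 10-7, 10^-6 and 10^-5 M, incubated 45 min before cumulative bradykinin; one curve per ring; pA2 by Tallarida's method with Schild slope constrained to unity, or pKB from EC50 ratio when activity appeared only at 10^-5 M.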

Row | Compound | Kd [nM]
1 | N=C(N)NCCCCCC(=O)NC(Cc1cccs1)C(=O)N1Cc2ccccc2CC1C(=O)N1C(C(=O)NC(CCCNC(=N)N)C(=O)O)CC2CCCCC21 (stereo not given) (X2-[2Thi][Tic][Oic]R-OH; configuration not given here) | 3390
2 | N=C(N)NCCCC(NC(=O)C1CC2CCCCC2N1C(=O)C1Cc2ccccc2CN1C(=O)C(Cc1ccccc1)NC(=O)CCCN)C(=O)O (stereo not given) (H-[GABA]F[Tic][Oic]R-OH; configuration not given here) | 363

Results, then the compound that gave them:

Row | Kd [nM] | Compound
3 | 251 | N=C(N)NCCCC(NC(=O)C1CC2CCCCC2N1C(=O)C1Cc2ccccc2CN1C(=O)C(Cc1cccs1)NC(=O)CCCN)C(=O)O (stereo not given) (H-[GABA][2Thi][Tic][Oic]R-OH; configuration not given here)
4 | 3020 | N=C(N)NCCCCC(=O)NC(Cc1cccs1)C(=O)N1Cc2ccccc2CC1C(=O)N1C(C(=O)NC(CCCNC(=N)N)C(=O)O)CC2CCCCC21 (stereo not given) ({Pentanoyl(5-guanidino)}-[2Thi][Tic][Oic]R-OH; configuration not given here)
5 | 468 | N=C(N)NCCCC(NC(=O)C1CC2CCCCC2N1C(=O)C1Cc2ccccc2CN1C(=O)C(Cc1cccs1)NC(=O)CCCCCCCCCN)C(=O)O (stereo not given) ({NH(CH2)9CO}-[2Thi][Tic][Oic]R-OH; configuration not given here)
